Measurements pooled from the literature.
Lines come from different studies, so protocols differ.
CDK18: Cyclin-dependent kinase 18 (CDK18, Homo sapiens, UniProt Q07002)
CDK18 with cyclin Y: Cyclin-dependent kinase 18, with cyclin Y (CDK18, Homo sapiens, UniProt Q07002)

| SMILES | target | test | conditions | endpoint | result |
| --- | --- | --- | --- | --- | --- |
| O=C(NS(=O)(=O)c1ccc(NCC2CCOCC2)c([N+](=O)[O-])c1)c1ccc(N2CCN(Cc3ccc(C(F)(F)F)cc3-c3ccc(Cl)cc3)CC2)cc1Oc1cnc2[nH]ccc2c1 | CDK18 | cell-free assay, competition with immobilised ligand | 1 µM | remaining binding | 100% |
| COc1cc(Cl)c(C(=O)N[C@@H](CN[C@H]2CC[C@@H](N)CC2)Cc2ccc(C#N)cc2)cc1-c1ccc(CN[C@H](C)c2ccc(C)cc2)o1 | CDK18 with cyclin Y | enzyme activity, inhibitor | 1 µM | remaining activity | 103% |
| Fc1cccc(-n2cnc3c(NCc4nc5c(F)c(F)ccc5[nH]4)nc(N4CCOCC4)nc32)c1 | CDK18 | binding, competition with immobilised ligand | 10 µM | binding vs control | 37% |
| Nc1ncnc2occ(-c3ccc(NC(=O)Nc4cc(C(F)(F)F)ccc4F)cc3)c12 | CDK18 | cell-free assay, inhibitor | 20 µM | remaining signal | 0.1% |
| Cc1sc(C(=O)NC2COC2)cc1-n1cc(NC(=O)Nc2c(F)cccc2Cl)cn1 | CDK18 with cyclin Y | enzyme activity, inhibitor | 10 µM | remaining activity | 119% |
| Cc1ccc(C(=O)Nc2ccc(CN3CCN(C)CC3)c(C(F)(F)F)c2)cc1C#Cc1cnc2cccnn12 | CDK18 | enzyme activity, inhibitor | 23.5 nM | remaining activity | 89% |
| O=[N+]([O-])c1cccc2[nH]c(CNc3nc(N4CCOCC4)nc4c3ncn4-c3ccsc3)nc12 | CDK18 | binding, competition with immobilised ligand | 10 µM | binding vs control | 62% |
| Cc1ccc(C(=O)NCc2ccsc2)cc1C#Cc1cn(C(C)C)c2ncnc(N)c12 | CDK18 with cyclin Y | enzyme activity, inhibitor | 1 µM | activity vs control | 82% |
| CN1CC(Oc2cnc(C#N)cc2-c2ccn3nc(NC(=O)C4CC4)cc3c2)C1 | CDK18 with cyclin Y | enzyme activity, inhibitor | 1 µM | inhibition | 1% |
| O=C(Nc1cnn(-c2csc(C(=O)NC3COC3)c2)c1)Nc1ccccc1Cl | CDK18 with cyclin Y | enzyme activity, inhibitor | 5 µM | remaining activity | 101% |
| CSc1cccnc1N1CCN(Cc2nc3ccccc3[nH]2)CC1 | CDK18 | cell-free assay, competition with immobilised ligand | 1 µM | remaining binding | 100% |
